Measured values from different studies.
Target: Activin receptor type-1B (ACVR1B, Homo sapiens, UniProt P36896)
Sequence (P36896 24-505, as in one of the studies): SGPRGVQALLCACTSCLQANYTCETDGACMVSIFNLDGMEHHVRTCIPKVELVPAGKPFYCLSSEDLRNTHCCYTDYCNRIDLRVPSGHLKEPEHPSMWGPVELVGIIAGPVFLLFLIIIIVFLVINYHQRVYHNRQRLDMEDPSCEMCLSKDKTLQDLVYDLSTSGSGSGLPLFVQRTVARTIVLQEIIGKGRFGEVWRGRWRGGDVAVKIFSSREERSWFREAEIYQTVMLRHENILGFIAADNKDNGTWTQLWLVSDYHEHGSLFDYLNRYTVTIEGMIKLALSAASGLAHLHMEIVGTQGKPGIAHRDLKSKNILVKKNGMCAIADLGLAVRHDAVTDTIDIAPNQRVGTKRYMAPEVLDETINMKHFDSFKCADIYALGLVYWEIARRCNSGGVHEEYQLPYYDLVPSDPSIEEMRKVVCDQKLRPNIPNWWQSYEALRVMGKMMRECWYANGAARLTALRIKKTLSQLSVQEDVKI

Structure (SMILES) | test | setting | remaining binding [%]
CN(C)c1ncnc(-c2ccc3nc(Nc4cc(CN5CCN(C(=O)CC(F)(F)F)CC5)ccn4)[nH]c3c2)c1Cl | cell-free assay, competition with immobilised ligand | 1 µM | 91
C[C@H]1CCN(c2nccc(-c3cnn4ncccc34)n2)C1 | binding | 1 µM | 71
C[C@@H](c1ccc(-n2cnc3c(N)ncnc32)cc1)N1CCc2nn(C)c(Cc3ccccc3)c2C1=O | binding, competition with immobilised ligand | 0.1 µM | 93
N#Cc1ccccc1CSc1nnc2c(n1)[nH]c1ccccc12 | binding, competition with immobilised ligand | 10 µM | 91
CN(C)c1ncc(F)c(-c2cnn3ncccc23)n1 | binding | 1 µM | 100
CNC(=O)c1ccc(Nc2ncc(C(F)(F)F)c(NCc3nccnc3N(C)S(C)(=O)=O)n2)cc1 | cell-free assay, competition with immobilised ligand | 0.1 µM | 69
CC(C)(C)c1ccc(-c2nc(CBr)nn2-c2cccc(O)c2)cc1 | cell-free assay, competition with immobilised ligand | 10 µM | 100
CNC(=O)[C@@H]1CC[C@@H](n2c(-c3ccc4cnccc4c3)nc3ccc(C(=O)NCc4cccc(C(N)=O)c4)cc32)C1 | binding, competition with immobilised ligand | 1 µM | 100
COc1cccc(CNC(=O)c2nc3scc(COCc4ccc(C(=O)O)cc4)c3c(=O)[nH]2)c1 | cell-free assay, competition with immobilised ligand | 1 µM | 89.4
O=C(c1ccc(Nc2ncc(Cl)c(-c3cc4ccccc4s3)n2)cc1)N1CCC(N2CCCC2)CC1 | binding, competition with immobilised ligand | 1 µM | 48
C[C@@H]1CN(c2ccc3ncc(-c4ccc5[nH]nc(C6CC6)c5c4)n3n2)C[C@H](C)O1 | binding, competition with immobilised ligand | 50 nM | 100
COc1cnc(Nc2cccc(S(N)(=O)=O)c2)nc1N1CCN(c2ccccc2)CC1 | binding, competition with immobilised ligand | 1 µM | 98
CCN1CCN(Cc2ccc(C(=O)Nc3ccc(C)c(Oc4ccc5c(c4)CC(=O)N5)c3)cc2C(F)(F)F)CC1 | binding, competition with immobilised ligand | 1 µM | 100
c1cnn2ncc(-c3ccnc(N4CCC45COC5)n3)c2c1 | binding | 1 µM | 82
Cc1c(NC(=O)c2cc(C(N)=O)nc3cc(F)ccc23)c(C(F)(F)F)nn1Cc1ccc(C#N)cc1 | cell-free assay, competition with immobilised ligand | 1 µM | 80
COc1ccnn2ncc(-c3ccnc(N(C)C)n3)c12 | binding | 1 µM | 85
O=C(c1ccc(Nc2ncc(Cl)c(-c3ccc(Cl)s3)n2)cc1)N1CCC(N2CCCC2)CC1 | binding, competition with immobilised ligand | 1 µM | 58
CC1CCCN1c1nccc(-c2cnn3ncccc23)n1 (stereo not shown) | binding | 1 µM | 88
CCC(=O)N[C@@H]1CC[C@H](C(=O)N(C)c2ccc(-c3nc4ccccc4o3)cc2)C1 | cell-free assay, competition with immobilised ligand | 1 µM | 100
O=C(NCCCN1CCOCC1)c1ccc(Nc2nccc(-c3cc4ccccc4s3)n2)cc1 | binding, competition with immobilised ligand | 1 µM | 75
O=C(Nc1c[nH]nc1C(=O)NC1CCNCC1)c1cc(F)cc(F)c1 | binding, competition with immobilised ligand | 1 µM | 90
N[C@@H]1CCN(c2nccc(-c3cnn4ncccc34)n2)C1 | binding | 1 µM | 100
O=C(NCc1ncc(C(F)(F)F)cc1Cl)c1ccc2c(c1)C1(CCS(=O)(=O)CC1)[C@H](C1CC1)N2S(=O)(=O)c1ccc(F)cc1 | cell-free assay, competition with immobilised ligand | 1 µM | 94
Cc1cnn2ncc(-c3ccnc(N(C)C)n3)c2c1 | binding | 1 µM | 100
Cc1nc(C2CCN(C(=O)c3ccc(OC(F)(F)F)cc3N)CC2)c2ncc(N3CCN(C)CC3)cc2n1 | cell-free assay, competition with immobilised ligand | 1 µM | 86
